Only some compounds are listed: those with a hit (about 2.3% of all), similar ones and a draw of the others.
Mcl-1 Bim block: disrupts Bim peptide binding to human Mcl-1; Bead-based flow cytometry, Bim peptide-Mcl-1 binding; inhibition, % at 10 µM; 190,000 tested, 0.1% active; AID 1009; in the data active = inhibition above about 40%;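 also: 0% = no compound tracer wells and 100% = peptide blocker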
Mcl1-Bid inh: Mcl-1/Bid interaction inhibition; AID 1021; TR-FRET Mcl-1/Bid-Dy647 peptide binding, 1536-well; inhibition, % at 21.7 µM; Q07820; 220,000 tested, 0.97% active;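 active = compounds that cut the binding signal by more than half at the single screening dose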;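 also: His-tagged Mcl-1 with europium anti-His antibody binding Bid BH3 peptide; 0% = Mcl-1 plus peptide wells and 100% = peptide-only wells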
MCL1-BIM inh: inhibitors of human MCL1 binding to BIM-BH3 peptide; GST-MCL1 / FITC-Bim-BH3 fluorescence polarization; inhibition, % at 10.9 µM; 320,000 tested, 0.68% active; AID 2057;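 active = inhibition above the mean inhibition of all tested compounds plus 3 SD, set per campaign, cut at about 40% in these data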;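 also: 0% = DMSO wells and 100% = unlabeled Bim-BH3 peptide control; higher means more loss of mP so more displacement of Bim peptide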
Pemphigus Ab inh: inhibitors of pemphigus antibody binding to human desmoglein-3. P32926. DSG3-coupled beads, scFv-anti-DSG3-GFP binding, flow cytometry; hits give low values. binding (percent of control), % at 10 µM. 310,000 tested, 0.48% active;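 active = binding more than 3 SD below its plate's average and above zero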;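 also: hits lower antibody fragment binding to DSG3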
Target sequence (P32926 whole entry, looked up, the tested form may be a part): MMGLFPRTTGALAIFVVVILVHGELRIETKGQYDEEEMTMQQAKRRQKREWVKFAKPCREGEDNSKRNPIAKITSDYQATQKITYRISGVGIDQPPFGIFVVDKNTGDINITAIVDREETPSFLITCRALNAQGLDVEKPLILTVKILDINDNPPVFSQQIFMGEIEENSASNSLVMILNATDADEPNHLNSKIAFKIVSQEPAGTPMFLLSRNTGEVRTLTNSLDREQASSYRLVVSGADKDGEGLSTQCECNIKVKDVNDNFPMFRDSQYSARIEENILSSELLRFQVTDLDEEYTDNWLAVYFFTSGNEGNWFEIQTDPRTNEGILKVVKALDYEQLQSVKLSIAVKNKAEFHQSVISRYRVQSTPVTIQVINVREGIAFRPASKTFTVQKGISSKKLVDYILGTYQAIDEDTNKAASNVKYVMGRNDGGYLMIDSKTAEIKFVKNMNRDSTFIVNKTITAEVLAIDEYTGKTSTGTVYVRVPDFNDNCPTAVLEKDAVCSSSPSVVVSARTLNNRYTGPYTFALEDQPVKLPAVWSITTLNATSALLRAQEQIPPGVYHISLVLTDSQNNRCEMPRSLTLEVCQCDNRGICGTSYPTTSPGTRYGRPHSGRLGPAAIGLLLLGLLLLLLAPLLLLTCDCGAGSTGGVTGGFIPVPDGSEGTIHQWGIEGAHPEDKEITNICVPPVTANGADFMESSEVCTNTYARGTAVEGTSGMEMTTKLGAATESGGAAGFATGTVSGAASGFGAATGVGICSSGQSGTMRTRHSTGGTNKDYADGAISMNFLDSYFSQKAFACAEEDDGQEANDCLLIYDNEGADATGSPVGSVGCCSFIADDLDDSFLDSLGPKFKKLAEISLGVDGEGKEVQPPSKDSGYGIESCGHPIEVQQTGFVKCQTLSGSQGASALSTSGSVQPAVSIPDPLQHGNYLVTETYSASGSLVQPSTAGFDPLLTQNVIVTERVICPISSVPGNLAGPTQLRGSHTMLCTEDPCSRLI
Mcl1 Noxa PPI: Mcl-1/Noxa interaction inhibition | Q07820 | TR-FRET Mcl-1/Noxa peptide binding, 2 h | inhibition, % at 21.7 µM | 220,000 tested, 1.5% active | AID 1022;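 active = compounds that cut the protein-peptide binding signal by more than 50% relative to plate controls in a single-dose test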;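 also: His-tagged Mcl-1 with rhodamine Noxa BH3 peptide and terbium anti-His antibody; 0% = Mcl-1 plus Noxa peptide wells and 100% = peptide-only wells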
T cell modulator: T cell immune modulation candidate. 2C CD8+ T cell-vesicle binding, flow cytometry; hits give low values. response (vesicle binding), % at 7 µM. 330,000 tested, 0.068% active. AID 2052;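 active = response, share of CD8 T cells binding vesicles, and their 90th percentile fluorescence all below set limits, cut at about 80% in these data, passing the limit was not always enough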;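 also: values below 100% mean blocked vesicle binding to the CD8+ T cells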
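Test system: purified 2C TCR transgenic mouse naive CD8+ T cells. Probe or stimulus: QL9-peptide-loaded Drosophila micro-vesicles bearing Ld, ICAM-1 and B7-1. Incubation: binding step 1.5 h, 37 °C, antibody labelling 20 min, ice. Measured by: flow cytometry of vesicle-bound cells.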
Starred values were filed as active, the others as inactive; i = inactive; . = no result given.

SMILES	Mcl-1 Bim block	Mcl1-Bid inh	MCL1-BIM inh	Pemphigus Ab inh	Mcl1 Noxa PPI	T cell modulator
COc1cccc(C(=O)Nc2ccc(N(C)C)cc2)c1OC	-5.0	-42.4	4.8	91.0	65.1*	359.3
O=C(O)c1cc(N/N=C/c2ccc(N3CCOCC3)s2)ccc1Cl	-2.0	-100.2	30.1	109.3	85.9*	285.3
O=C(Nc1ccc(F)cc1)c1nc[nH]c1C(=O)Nc1ccc([N+](=O)[O-])cc1	-1.0	62.3*	3.5	99.1	62.5*	369.5
O=C(O)C1Nc2c(O)cccc2C2C=CCC12 (centres undefined)	-2.0	86.0*	90.4*	83.0*	115.4*	257.4
CCc1ccc2c(CN(CC)Cc3nc4ccccc4c(=O)[nH]3)cc(=O)oc2c1	-1.0	89.6*	-1.6	96.5	-1.3	131.8
COc1ccc(/C=C/C(=O)c2ccc(OC)cc2OC)c(OC)c1	-3.0	0.3	-0.8	103.6	1.8	97.7
Nc1cc(S(=O)(=O)Nc2ccccc2Cl)ccc1N1CCCCC1	.	.	.	.	.	519.1
Cc1nc2ccccn2c1C(=O)N/N=C/c1ccc([N+](=O)[O-])cc1	.	-20.1	-3.9	.	-7.9	345.5
CCOC(=O)c1c(C)oc2c1c(CN1CCN(C(=O)OCC)CC1)c(O)c1ccccc12	-8.0	61.6*	22.5	99.3	97.6*	178.7
O=C(CCNS(=O)(=O)c1ccc2c(c1)CCC(=O)N2)NCc1ccc2c(c1)OCO2	-1.0	-15.2	-1.3	.	7.7	214.4
CCOc1ccc(NC(=O)CSc2nnc(C)n2CC)cc1	.	.	-9.8	78.4*	.	203.2
O=C(Nc1nc2c(s1)CN(Cc1ccccc1)CC2)c1cccc(S(=O)(=O)N2CCc3ccccc32)c1	0.0	-68.4	61.0*	98.6	-25.8	199.3
CCOC(=O)c1ccccc1Nc1cc(C)nc2nc(C)nn12	0.0	-15.9	1.0	107.3	58.4*	87.4
O=c1[nH]c(=O)c2nc3c4ccccc4c4ccccc4c3nc2[nH]1	6.0	-7.7	9.8	28.6*	44.4	397.7
Cc1c(NC(=S)NC(C)(C)C)c(=O)n(-c2ccccc2)n1C	0.0	-44.4	6.8	121.6	4.5	610.1
COC(=O)CCC(=O)OC1(C)C(=O)C2=CN(CCCCO)C(c3ccc(OC)cc3)=CC2=C(Br)C1=O (centres undefined)	.	.	40.2*	.	.	238.5
N#C/C(=C\c1ccccn1)c1nc2ccccc2s1	0.0	-23.3	-56.0	104.3	19.1	431.4
O=C(COC(=O)c1ccc(Br)cc1)NCc1ccccc1	-1.0	-14.0	7.7	105.2	10.3	i
CC(=O)OCCCNc1cc(Sc2nc3ccccc3s2)c2nonc2c1[N+](=O)[O-]	4.0	-66.9	14.9	101.4	63.8*	436.5
Cc1ccc(S(=O)(=O)Nc2nc3ccccc3nc2Nc2cccc(S(=O)(=O)N3CCCC3)c2)cc1	0.0	8.9	34.8	89.0	28.1	289.7
NS(=O)(=O)c1ccc(CCNC(=O)CN2CCN(Cc3cccc4ccccc34)CC2)cc1	.	.	-21.3	112.6	.	279.3
Cc1ccc([C@H]2N[C@]3(CCCN(CC4CCCCC4)C3=O)[C@H]3C(=O)N(C)C(=O)[C@@H]23)cc1	.	.	.	100.3	.	.
N/C(=N\OC(=O)CCC1CCCC1)c1ccncc1	95.0*	9.7	0.6	104.4	16.2	170.0
CCCOc1cccc(C(=O)Nc2ccc3c(c2)OCCO3)c1	.	.	2.6	103.1	.	206.1
CSc1nc(SCC(=O)O)c2sc3nc(-c4ccccc4)c4c(c3c2n1)CCC4	.	90.2*	.	65.8*	-77.0	.
SMILES	Mcl-1 Bim block	Mcl1-Bid inh	MCL1-BIM inh	Pemphigus Ab inh	Mcl1 Noxa PPI	T cell modulator
CC(C)=CC(=O)N1CCC(Oc2cccc(C(=O)NCc3ccccn3)c2)CC1	.	.	.	97.8	.	.
COc1ccc(N=Cc2c(O)n(-c3ccc(OC)cc3)c(=O)c3ccccc23)cc1	-2.0	48.9	-3.8	106.8	45.5	273.5
Cc1cccc(NS(=O)(=O)c2ccc(C)c(C(=O)NC3CCN(Cc4ccccc4)CC3)c2)c1	.	.	.	76.8	.	.
Cc1ccc(-c2n[nH]c(=S)n2-c2ccccc2)cc1	-4.0	-0.2	-10.9	106.4	29.9	80.9*
Cc1cc(C)c(S(=O)(=O)Nc2cc(SCC(=O)O)c(O)c3ccccc23)cc1C	0.0	29.4	27.3	.	82.1*	566.9
COc1ccc(NC(=S)N/N=C2/CCCc3c(C)cc(C)cc32)cc1	-6.0	-21.6	9.9	-6.5*	13.2	186.3
Cc1ccc(C(=O)Nc2nnc(NC(=S)Nc3ccccc3)s2)cc1	-3.0	-28.1	9.5	.	-27.3	196.6

Source: PubChem BioAssay (several laboratories)
